High-throughput results (PubChem BioAssay)
CHT inh: inhibitors of human choline transporter CHT; High affinity choline transporter 1 (Homo sapiens), Q9GZV3; CHT-expressing cells, membrane potential dye, choline response; stronger effect = lower value; B-score at 10 µM; hit rate 0.86% among 310,000; AID 488975, 2010;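 active = B-score over 3 SD under the library average, and starting fluorescence ratio not unusually high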;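 also: choline stimulus applied at its EC90 after an EC20 pre-addition; B-score computed on integrated fluorescence ratio after choline addition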
Target sequence (Q9GZV3 whole entry, looked up): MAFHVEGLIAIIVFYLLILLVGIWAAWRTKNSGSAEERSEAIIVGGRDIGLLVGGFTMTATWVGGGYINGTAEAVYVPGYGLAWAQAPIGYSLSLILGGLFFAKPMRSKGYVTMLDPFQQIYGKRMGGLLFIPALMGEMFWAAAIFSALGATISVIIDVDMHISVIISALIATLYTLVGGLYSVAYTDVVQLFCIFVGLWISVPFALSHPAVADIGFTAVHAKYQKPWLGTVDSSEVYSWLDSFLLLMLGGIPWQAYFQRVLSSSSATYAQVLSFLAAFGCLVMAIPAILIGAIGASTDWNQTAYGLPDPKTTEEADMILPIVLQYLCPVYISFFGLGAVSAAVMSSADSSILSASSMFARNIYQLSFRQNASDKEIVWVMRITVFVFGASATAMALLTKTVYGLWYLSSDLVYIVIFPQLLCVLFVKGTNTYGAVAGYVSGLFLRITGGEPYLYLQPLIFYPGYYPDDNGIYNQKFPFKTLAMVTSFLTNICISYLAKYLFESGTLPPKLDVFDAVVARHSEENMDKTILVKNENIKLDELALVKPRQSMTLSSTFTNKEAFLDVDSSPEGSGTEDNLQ
VIM-2 inh: VIM-2 metallo-beta-lactamase inhibitors, primary screen, biochemical, epi-absorbance readout, Pseudomonas aeruginosa enzyme; purified VIM-2, nitrocefin hydrolysis, epi-absorbance fluorescence; inhibition, % at 5.6 µM; hit rate 0.89% among 290,000; AID 1527, 2009;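 active = inhibition above the mean of all tested compounds plus 3 SD, cutoff set per screening run, cut at about 7.5% in these data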;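 also: red hydrolysis product quenches plate fluorescence so inhibitors raise well fluorescence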
CHT PAM: CHT positive allosteric modulators, primary screen, cell-based, membrane potential dye, choline EC20 | CHT-expressing cells; stronger effect = higher value; LV-AA mutant CHT in HEK293 cells | B-score at 10 µM | hit rate 0.49% among 310,000 | AID 488977, 2010;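 active = initial fluorescence not abnormally high and integrated response B-score, plate-corrected, over 3 SD above library mean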
TMEM16A inh: TMEM16A chloride channel inhibitors, primary screen, cell-based, HTS; AID 588511, 2011; normalized B-score (activity score, 25-100; higher = stronger inhibition) at 10 µM; Anoctamin-1 (Mus musculus), Q8BHY3; HEK293 TMEM16A/YFP iodide influx fluorescence, ionomycin; hit rate 1.2% among 310,000;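 active = ratio plate-corrected score three or more library SD toward inhibition, starting fluorescence score within five deviations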;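 also: score derived from kinetic fluorescence span divided by baseline fluorescence per well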
IMP-1 inhibitor: IMP-1 metallo-beta-lactamase inhibitors, primary screen, biochemical, epi-absorbance readout, Pseudomonas aeruginosa enzyme; metallo-beta-lactamase IMP-1 (Pseudomonas aeruginosa); purified IMP-1, nitrocefin hydrolysis, epi-absorbance fluorescence; inhibition, % at 5.6 µM; hit rate 0.45% among 290,000; AID 1556, 2009;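 active = inhibition above the mean plus 3 SD of all compounds in the same screening run, cut at about 4.5% in these data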
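Assay system: purified IMP-1; Quantity: IMP-1 0.2 nM before substrate addition; Medium: HEPES buffer pH 7.1 with ZnSO4 and Brij 35; Incubation: 15 min enzyme–compound preincubation, then 25 min nitrocefin reaction, 25 °C; Signal: fluorescence quenching readout, ex 480/em 530 nm; Controls: DMSO with and without IMP-1; Repeats: singlicate testing.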
TMEM16A act: TMEM16A chloride channel activators or potentiators, primary screen, cell-based, HTS | AID 623877, 2012 | B-score at 10 µM | HEK293 TMEM16A/YFP-H148Q/I152L, iodide quench fluorescence; stronger effect = lower value | Anoctamin-1 (Mus musculus), Q8BHY3 | hit rate 0.3% among 340,000;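 active = fluorescence-ratio B-score plate-corrected deviation score at least 3 library SD below zero, with starting fluorescence score within 5 deviations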;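 also: channel opened by trigger with iodide after compound preincubation; score built on the fluorescence ratio of max minus min over baseline; more negative score means more quench and so TMEM16A activation or potentiation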
A number is an active result; 0 = inactive; - = no result shown. In the library only some 3.4% were active in any assay of this set; here they are far more common.

SMILES	CHT inh	VIM-2 inh	CHT PAM	TMEM16A inh	IMP-1 inhibitor	TMEM16A act
COc1cccc(COc2cc3ccccc3nc2C)c1	0	0	0	25	0	0
Cc1ccc(-c2nn(-c3ccccc3)cc2/C=N/NC(=O)c2ccc(Br)o2)cc1	0	0	0	100	0	0
COc1ccccc1C(=O)NNC(=O)c1ccccc1F	0	0	0	0	8.6	0
O=C(NCc1ccccc1F)C1CCCN(S(=O)(=O)N2CCOCC2)C1 (stereo unspecified)	0	0	0	0	0	0
CC1Cc2ccccc2N1C(=O)c1ccc2snnc2c1 (stereo unspecified)	0	0	0	0	0	0
Cc1ccc(S(=O)(=O)N2CCN(C(=O)C3CSC4(C)CCC(=O)N34)CC2)cc1C (stereo unspecified)	0	-	0	0	-	0
CC1CCN(CCCNC(=O)c2ccc3c(Cl)c4c(nc3c2)CCCC4)CC1	0	11	0	0	0	0
CCOC(=O)c1sc(NC(=O)c2ccc(S(=O)(=O)N(C)C)cc2)nc1C	0	0	0	0	0	-14
CCC(C)C1Nc2ccc(C(=O)NCCc3ccc(OC)c(OC)c3)cc2NC1=O (stereo unspecified)	0	0	0	0	0	0
CN(C)CCNCCCNc1c2ccccc2nc2cccc([N+](=O)[O-])c12	-	-	-	-	-	0
CCN(c1ccccc1)S(=O)(=O)c1nnc(NC(=O)c2ccccc2OC)s1	0	0	0	0	0	0
CN(Cc1ccccc1OCCO)CC1CCCN(CCc2ccc(Cl)cc2)C1 (stereo unspecified)	0	0	0	0	0	0
O=C1/C(=C/c2ccncc2)SC(=S)N1Cc1ccccc1	0	0	0	0	6.2	0
CC(C)CN(CC(C)C)C(=O)Cc1coc2ccc3ccccc3c12	0	0	0	25	0	0
CC(Oc1ccc2c3c(c(=O)oc2c1)CCCC3)C(=O)NCc1ccccn1 (stereo unspecified)	0	8.5	0	0	0	0
COc1ccc(CCC(C)NC(=O)Cc2ccc(OC)c(OC)c2)c(OC)c1 (stereo unspecified)	0	0	0	0	0	0
CCCCCCSc1ccc([C@@H]2[C@@H]3C(=O)N(C)C(=O)[C@@H]3[C@]3(C(=O)OC)CCCCN23)cc1	-	-	-	-	-	0
O=C1C(F)=CC(COC(c2ccccc2)(c2ccccc2)c2ccccc2)OC1n1cc(F)c(=O)[nH]c1=O (stereo unspecified)	-	-	-	-	-	-13
COC(=O)c1ccc(CC(=O)c2nc3ccccc3s2)cc1	0	0	0	0	0	0
O=[N+]([O-])c1ccc(Cl)cc1NCC1CCCO1 (stereo unspecified)	0	0	0	0	0	0
O=C(NCCCN1CCCC1)c1ccc(CSCc2cccc(Cl)c2)o1	0	0	0	0	0	0
CCOC(=O)Cc1csc(NS(=O)(=O)c2ccc([N+](=O)[O-])cc2)n1	0	0	0	0	0	0
CCCc1cc(=O)oc2cc(C)cc(OC(C)C(=O)NCCN3CCOCC3)c12 (stereo unspecified)	0	0	0	0	0	0
COc1ccc(CC(=O)Nc2cc(S(=O)(=O)N3CCCC3)ccc2Cl)c(OC)c1	-	-	-	-	-	0
CC(C)c1cc(NCC2CCCO2)n2c(nc3ccccc32)c1C#N (stereo unspecified)	0	9.9	0	0	0	0
SMILES	CHT inh	VIM-2 inh	CHT PAM	TMEM16A inh	IMP-1 inhibitor	TMEM16A act
O=C(c1cc2nc(-c3ccccc3)cc(C(F)(F)F)n2n1)N1CCN2CCCC2C1 (stereo unspecified)	0	9.1	0	0	0	0
NS(=O)(=O)c1ccc(CNC(=S)Nc2ccc(Cl)c(Cl)c2)cc1	0	0	0	0	0	-5.3
Cc1ccc(Nc2c(F)c(F)c(F)c(F)c2C(=O)O)cc1	0	0	0	25	0	0
CCOC(=O)c1c(C)[nH]c(C(=O)CN2C(=O)NC3(CCCC3)C2=O)c1C	0	0	0	0	0	0
COc1ccccc1N1CCN(CCNC(=O)Nc2cccc(C)c2C)CC1	0	0	0	25	0	0
COc1cc(/C=C2\SC(=O)N(c3cccc(Cl)c3)C2=O)cc([N+](=O)[O-])c1O	-	0	-	-	0	-5.6
O=C(NNC(=O)c1ccccc1C(=O)O)c1ccc(-c2ccccc2)cc1	-6.66	0	0	0	0	-
Cc1cccc(Oc2ccc3c(c2)cc(C(=O)O)n3C)c1	0	0	0	0	0	0
Cn1c(=O)c2c(nc(CN3CCN(c4ccccc4)CC3)n2CCc2ccccc2)n(C)c1=O	0	0	0	0	0	0
Cc1cc(NC(=O)COC(=O)C2CC(=O)N(c3ccccc3Cl)C2)no1 (stereo unspecified)	0	0	0	0	0	0
CCOC(=O)C1CCCN(C2=C(NS(=O)(=O)c3ccc(Br)cc3)C(=O)c3ccccc3C2=O)C1 (stereo unspecified)	0	8.2	0	0	0	0
c1ccc2c(c1)CCN(c1ncnc3c1[nH]c1ccccc13)C2	0	-	0	100	-	0
COc1cc(/C=C2/SC(=S)N(CC(=O)O)C2=O)ccc1OC(=O)c1ccco1	0	0	0	0	0	-5.33
CCOC(=O)CSc1nnc(NC(=O)c2cccc(S(=O)(=O)N3CCCCCC3)c2)s1	0	0	0	25	0	0
COCCn1nnnc1C(c1cccs1)N1CCN2CCCC2C1 (stereo unspecified)	0	0	0	0	0	0
O=C1NC2(CCCCO2)CO1 (stereo unspecified)	0	0	0	0	0	-11
Fc1c(F)c(-n2nnc3ccccc32)c(F)c(F)c1Cl	0	0	0	0	0	0
Cc1csc2ncnc(N3CCN(S(=O)(=O)c4cccc(C(F)(F)F)c4)CC3)c12	0	0	0	100	0	0
CCN=c1scc(-c2ccc3c(c2)NC(=O)CO3)n1N=C1CCCC1	0	0	0	100	0	0
CC(C)N(C(=O)CSc1ncnc2sc(-c3ccccc3)cc12)C(C)C	0	0	0	25	0	0
COc1ccc(-c2csc(NC(=O)c3ccccc3S(C)(=O)=O)n2)cc1	0	0	0	0	0	0
COc1cc(/C=N/NC(=O)CCn2c3ccccc3c3ccccc32)ccc1O	0	0	0	25	0	0
CN(C)CCCNC(=O)C1(O)c2cc(Br)ccc2NC(=O)N1c1ccc(Cl)cc1 (stereo unspecified)	0	0	0	0	0	0
O=c1c2ccccc2sc2nc(CCl)nn12	-	-	-	-	-	0
C#CCOCCOCCOCCNc1nc(N2CCOCC2)nc(N2CCN(C(=O)Cn3cc(CCCCN)nn3)CC2)n1	-	-	-	-	-	0
CCc1c(C)c(C#N)c2nc3ccccc3n2c1NCC1CCCO1 (stereo unspecified)	0	7.8	0	0	0	0
